# Most compounds without a hit are left out; they make up all but 12% or so of the library.
# PKD1 kinase inh – blocks activity of human protein kinase D1. PKD1 kinase fluorescence polarization assay. inhibition, % (test concentration not listed). 0.056% of 200,000 active. AID 797
# Wee1 degr inh – human Wee1 degradation inhibition, primary screen | HeLa Luc-Wee1K328M stability, luciferase luminescence; 100% = proteasome inhibitor MG132 effect | P30291 | reporter increase, % at 5 µM | 1.2% of 220,000 active;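 active = activation above the mean of all tested compounds plus 3 SD, set per screening run, cut at about 8.8% in these data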;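 also: cells exposed to compound for 20 h before luminescence read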
# Target sequence (P30291 whole entry K328M): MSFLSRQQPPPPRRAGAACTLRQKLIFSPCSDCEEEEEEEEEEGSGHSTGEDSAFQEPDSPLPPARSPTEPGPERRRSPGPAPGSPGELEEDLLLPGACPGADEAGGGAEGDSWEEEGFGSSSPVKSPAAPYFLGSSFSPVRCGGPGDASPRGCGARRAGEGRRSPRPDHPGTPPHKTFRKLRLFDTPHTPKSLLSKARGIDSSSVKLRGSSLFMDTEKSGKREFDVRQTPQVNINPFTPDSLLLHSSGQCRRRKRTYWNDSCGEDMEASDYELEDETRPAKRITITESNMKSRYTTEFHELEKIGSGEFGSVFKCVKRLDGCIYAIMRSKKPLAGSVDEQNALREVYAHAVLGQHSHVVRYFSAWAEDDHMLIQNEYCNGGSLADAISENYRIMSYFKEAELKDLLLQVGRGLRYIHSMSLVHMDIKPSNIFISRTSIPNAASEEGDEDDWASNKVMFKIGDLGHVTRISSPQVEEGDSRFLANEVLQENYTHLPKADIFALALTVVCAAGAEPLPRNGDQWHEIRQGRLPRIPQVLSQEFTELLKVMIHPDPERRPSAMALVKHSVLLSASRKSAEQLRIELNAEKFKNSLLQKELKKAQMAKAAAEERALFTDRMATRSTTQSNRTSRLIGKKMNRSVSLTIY
# Rad51 HR inh – blocks human Rad51 in homologous recombination. Q06609. hRad51 DNA strand exchange, fluorescence dequenching. inhibition, % at 10 µM. 0.085% of 200,000 active;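 active = inhibition above 40% at the single screening dose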
#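 Test system – preformed human Rad51 ssDNA filaments · Reagent – Donor/quencher-labelled 47-bp dsDNA substrate · Incubation – 37 °C 15-min filament assembly, 30-min compound preincubation, 15-min exchange · Signal – FRET fluorescence dequenching, excitation 485 nm, emission 520 nm · Read-out – percent inhibition from fluorescence, normalised to plate control and blank means · Benchmarks – plate control and blank wells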
# CHOP inhibitor – blocks CHOP induction under ER stress. CHO-K1 CHOP-promoter luciferase, tunicamycin-induced, 15-18 h. inhibition, % at 10 µM. 3.8% of 220,000 active. AID 2732;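 active = compounds that reduced the stress-induced luciferase reporter signal by more than about 70% of percent inhibition, limit read from the data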
# Lmaj promast – Leishmania major promastigote growth inhibition; Leishmania major promastigotes, resazurin fluorescence viability; inhibition, % at 10 µM; 9% of 200,000 active;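 also: promastigotes grown with compound for 44 hours at 28 °C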
# Arbovirus inh – blocks arbovirus infection; inhibition, % at 10 µM; arbovirus infection cell-based antiviral screen; 0.37% of 200,000 active; in the data active = inhibition above about 30%
# Hits are given with their value; - = inactive; . = not tested or not shown. Rule as the data show it, unless noted: active = inhibition above about 50%; inactive = the rest.
SMILES,PKD1 kinase inh,Wee1 degr inh,Rad51 HR inh,CHOP inhibitor,Lmaj promast,Arbovirus inh
O=C(CN1CCN(c2ccc(F)cc2)CC1)N1CCC(Cc2ccccc2)CC1,-,-,-,-,88,-
CC(=O)Nc1cccc(-c2csc(Nc3ccc(Cl)cn3)n2)c1,-,-,-,-,-,-
Cc1c(Cl)cccc1NC(=S)N1CCN(S(=O)(=O)c2cccs2)CC1,-,-,-,-,-,-
O=[N+]([O-])c1ccc(Nc2ccc(F)cc2)nc1,-,-,-,-,-,-
COc1cc(C2C(C#N)=C(N)OC3=C2C(=O)CC(C)(C)C3)ccc1OCCN1CCOCC1 (stereo not drawn),.,-,-,-,.,.
CO/N=C(\Cn1ncc(NC2CCCCC2)c(Br)c1=O)c1ccc(Cl)cc1,-,-,-,84.1,-,-
COC(=O)c1ccc(C(=O)OC)c(NC(=O)N2c3ccccc3Sc3ccccc32)c1,-,-,-,-,-,-
COc1cc(CN2CC(=O)N(c3ccc(C)c(C)c3)C2=S)cc(OC)c1OC,-,-,-,-,94.0,-
COc1cccc([C@@H]2Oc3ccc(OC)cc3C(=O)[C@H]2O)c1,-,-,-,-,-,-
CCN1CCc2c(OCc3ccc(C)cc3)cccc2C1=O,-,-,-,-,-,-
O=C(Nc1ccc(N2CCCCC2)cc1)c1ccc2ccccc2n1,-,-,-,-,-,-
COc1ccc(CNC(=O)c2ccc(N3CCC4(CC3)CC(c3ccc(Cl)cc3)=NO4)c(N)c2)cc1,.,.,-,.,.,.
COc1cc(-c2cc(C(=O)Nc3c(Cl)cc(Cl)cc3Cl)c3ccccc3n2)cc(OC)c1OC,-,-,-,-,81.3,-
COc1cccc(Nc2nc(NCC3CCCO3)c3ccccc3n2)c1 (stereo not drawn),-,-,-,-,100.4,-
COc1ccc2c(c1OC)C(=O)OC2C1c2c(cc3c(c2OC)OCO3)CCN1C (stereo not drawn),-,-,-,-,-,-
COC(=O)c1cc2nc(-c3ccccc3)cc(C)n2n1,-,-,-,-,-,-
N#CC1=C(N)Nc2nc3ccccc3n2C1c1ccc(Cl)cc1 (stereo not drawn),-,-,-,90,77,-
CN1C(=O)C2(c3ccccc31)c1c(oc3ccccc3c1=O)C(=O)N2CCCO (stereo not drawn),.,-,-,-,.,.
CCOC(=O)c1c(C)n(C)c2cc(-c3ccc(F)cc3)c(O)cc12,-,-,-,79,-,-
O=C(O)[C@H](Cc1ccccc1)NC(=O)N1CCOCC1,-,-,-,-,70,-
COc1ccc2c(c1)SCCC2=O,-,-,-,-,-,-
NC(=O)[C@H]1CC2(CC(c3cccc(NC(=O)COc4ccc(Cl)cc4)c3)=NO2)CN1C(=O)c1ccc(Cl)cc1 (stereo partly drawn),.,.,-,95.2,.,.
CC[N+](CC)(CC)C/C=C/CN1CCCCC1,-,-,-,-,58,-
COc1cc(CNCc2ccncc2)cc(Br)c1OCc1ccccc1F,-,-,-,-,98,-
Oc1ccccc1N1CCN(C(=S)NCCc2ccccc2)CC1,-,-,-,-,-,-
SMILES,PKD1 kinase inh,Wee1 degr inh,Rad51 HR inh,CHOP inhibitor,Lmaj promast,Arbovirus inh
O=C1NC(=S)N/C1=C\c1ccc(N2CCOCC2)cc1,-,-,-,-,-,-
CC(C)c1cn(C2OC(COC(=O)c3ccccc3)C(OC(=O)c3ccccc3)C2OC(=O)c2ccccc2)c(=O)[nH]c1=O (stereo not drawn),.,.,-,.,.,.
Oc1ccc(Nc2nc(NCC3CCCO3)c3ccccc3n2)cc1 (stereo not drawn),-,-,-,-,100.5,40.8
COc1ccc(C2=NN(CCC(=O)NCc3ccc4c(c3)OCO4)C(=O)CC2)cc1,-,-,-,-,54,-
Cc1ccc(C(=O)NCCCN2CCOCC2)cc1,-,-,-,.,-,.
CSc1ccc(C(=S)N2CCN(Cc3ccccc3)CC2)cc1,-,-,-,-,94,-
O=C(CSc1cccc[n+]1[O-])c1ccccc1Br,-,-,-,-,98.6,-
CC(C)N1CCc2c(sc(NC(=O)c3cc4cc([N+](=O)[O-])ccc4s3)c2C(N)=O)C1,-,-,-,78,100,-
COc1cc2[nH]c(=O)n3nc(-c4ccccc4)nc3c2cc1OC,-,-,-,-,50.4,-
O=C(Nc1ccc(Cl)cc1)NN1CC(=O)N(c2cccc(C(F)(F)F)c2)CC1=O,.,-,-,-,.,.
O=C(C1=C[C@@H](c2ccc(C(F)(F)F)cc2)C[C@@H](OCc2ccc(CO)cc2)O1)N1CCN(Cc2ccccc2)CC1,-,-,-,-,-,-
Cc1ccc2nc(N/N=C/c3ccco3)cc(C)c2c1,-,-,-,-,62,-
COc1ccc(Cl)cc1C(=O)Nc1cccc(-c2ccc3nncn3n2)c1,-,-,-,-,-,-
CCOc1ccc(-n2c(-c3ccc(Cl)cc3)c[n+]3c2SCC3)cc1,-,-,-,-,100,-
CN(C)c1ccc(CNCCC2CCOC(C)(C)C2)cc1 (stereo not drawn),-,-,-,-,93.7,-
O=C(c1ccccc1)C1CCN(CC(=O)N2CCN(c3ccccc3)CC2)CC1,-,-,-,-,92,-
CCSC1(SCC)N=C(N)C2(C#N)C(c3ccccc3)NC(C)=C(C)C12C#N (stereo not drawn),-,-,-,-,-,-
COC(=O)CCSCC(=O)N1N=C(c2ccc(Br)cc2)CC1c1cccc(OC)c1OC (stereo not drawn),-,-,-,-,-,-
O=C(Cc1c(F)cccc1Cl)Nc1ccc(S(=O)(=O)NCC2CCCO2)cc1 (stereo not drawn),-,-,-,-,-,-
COc1ccc(C(=O)C2CCCN(C3Cc4ccccc4C3)C2)cc1OC (stereo not drawn),-,-,-,-,93,-
COc1ccc(Oc2ccc(NC(=O)c3ccccc3C)cc2)cc1,-,-,-,-,-,-
Cc1[nH]c2ccc(F)cc2c1CCN(Cc1cccnc1)C(=S)Nc1ccccc1,-,-,-,-,100,-
COc1ccc(NC(=S)N(CCc2c(C)[nH]c3ccc(C)cc23)Cc2cccnc2)cc1,-,-,.,-,100,-
O=c1c(Oc2ccccc2)coc2cc(O)cc(O)c12,.,.,-,.,.,.
COc1ccc2nc(NC(=O)CN(c3ccc(C)cc3)S(=O)(=O)c3c(C)nn(C)c3C)sc2c1,-,-,-,-,80,-
CC(=O)c1nc(N2C(=O)CC(Cc3ccccc3)C2=O)sc1C (stereo not drawn),-,-,-,-,-,-
Oc1ccc2ccccc2c1C=Nc1ccccc1-c1nc2ccccc2[nH]1,-,-,-,73,-,-

# High-throughput results as filed in PubChem BioAssay.
